Reference: the EternaBench riboswitch data

System: MS2 coat protein
Assay: apparent Kd, MS2 coat protein; higher = weaker binding; RNA-MaP array; FMN 200 µM where present
Method in brief: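 The apparent Kd is reported as the median of filtered per-cluster binding-curve fits. To get these curves, designs transcribed by stalled E. coli RNA polymerase on Illumina sequencing-chip clusters were titrated with SNAP-549-labelled MS2 coat protein from 0.7 or 1.5 nM, doubling to 3 µM. Titrations were run without and then with constant ligand in 100 mM Tris-HCl pH 7.5, 80 mM KCl, 4 mM MgCl2, BSA, DTT, yeast tRNA and Tween-20, and green signal was normalised to red-channel RNA signal and control-cluster median Fmax.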

[1] = designed as: OFF switch for flavin mononucleotide, no ligand
[2] = ligand present: flavin mononucleotide, designed as: OFF switch for flavin mononucleotide
[3] = designed as: ON switch for flavin mononucleotide, no ligand
[4] = ligand present: flavin mononucleotide, designed as: ON switch for flavin mononucleotide

| Sequence | apparent Kd [1] [nM] | apparent Kd [2] [nM] | apparent Kd [3] [nM] | apparent Kd [4] [nM] |
| --- | --- | --- | --- | --- |
| GCAUUUUAUGCAGGAUAUUGUCUUUGGAUUAAACAAGAAGGGCAUAACAUGAGGAUCACCCAUGUUUUAUAGGUAUAUAUGUUC | 14.2 | 21.6 | – | – |
| GUGUUACAUGAGGAUCACCCAUGUUGUUGUAGAUAAGGAUAUAUGGUAACGAGAGAAAUAAUAGAAGGUAUUAGGC | – | – | 37 | 31.6 |
| UUUGAUGUUGAGGAUAUGCUUUUUUUUAUUAUAGCAGAAGGCGAUACAUGAGGAUCACCCAUGUUCAUGGCUUU | 12.8 | 15.5 | – | – |
| UAGAAGUCAGGAUAUGCAUGGCGGGACUUGCGUCGUGGCGUGCAGAAGGGACAUGAGGAUCACCCAUGUGGAGG | 152 | 219 | – | – |
| ACCGAAUGAACAUGAGGAUCACCCAUGUACACGAAAGUGAAUGAGGAUAUCGAUAGCAAAGCUAUCGAGAAGGCAUGGGUCGGU | – | – | 565 | 144 |
| UGUUGUAUUACAGGAUAUCUAUUGUAUUUAUUUAGAGAAGGGUAUUCACAUGAGGAUCACCCAUGUAUAUACGAGGAAGUUGUG | – | – | 63.9 | 70.8 |
| GUGGUUGUCGUAGGAUAUGUAGGAUAUUCCUACAUGAGGAUCACCCAUGUUAGCAUGGAAGAAGGACAGAAGGACGAUGACCAG | – | – | 904 | 15.1 |
| AUGUGGUGCGUAGGAUAUCAUUGAGGGUCACCCUGAGAAGGACGUGAGGACAUGAGGAUCACCCAUGUGGAUCACCCAUGUCAU | 245 | 288 | – | – |
| GGGUACAUCGGAGGAUAUCAUGUAAAUACAUGAGGAUCACCCAUGUCGAUGGAGACAUCGGAGAUUGAGAAGGACGAUGUACCG | – | – | 320 | 14 |
| GUUGUAAUGUCAGGAUAUAUAAUAAGUCAUACAGUAGAAGGGAUAAUUAUACUCAUGUACAUGAGGAUCACCCAUGUUAAAUAG | – | – | 63.6 | 37.9 |
| GGUACUCAAAGAGUACAAGAAAGAACAUGAGGAUCACCCAUGUAGGAUAUGCUACUCAAAGAGUAGCAGAAGGACAUGUGCAGC | 30.6 | 103 | – | – |
| CUGAUGUGAGGAUAUCGGGCUACGGCCAGGCCGCUAGCAUUCGAGAAGGCACAUGAGGAUCACCCAUGUGAGAA | 25.4 | 39.8 | – | – |
| ACGGCUGUCAGAGGAUAUGGUUACAUGAGGAUCACCCAUGUCAAGGGUCUAACUAAGUAUAGCUACUAGAAGGCUGAUGGCCGA | 158 | 107 | – | – |
| AAUAUGUUGCAGAAGGCUAUAUUGUUGUAGUACCUCAUGACAUGAGGAUCACCCAUGUUUUUGUUGGAGGAUAUGCAAUAUAUU | 7.32 | 7.07 | – | – |
| UUUUAACAUGAGGAUCACCCAUGUGAGGAUAUCGAAAUUUAUAUUAAUAUUUAUUUAUCGAGAAGGCACAUUUU | 115 | 135 | – | – |
| AAGGGACAUGAGGAUCACCCAUGUGAGGAUAUGCUAUGGAAAAUAAAAAAUAAACAUAGCAGAAGGCAUAAAAA | 64.9 | 97 | – | – |
| AAUAAACUCACAGGAUAUAGCAUCGACGUUGCGAACUUAGCGACGUCGAUGCUAGAAGGGUGAAAACAUGAGGAUCACCCAUGU | – | – | 30.9 | 13.4 |
| UUUUUGUAAGAGAAGGAGGACUUCAUGAGGAUCACCCAUGUGUUAGUACUUAGGAUAUUUGACAACAUGAGGAUCACCCAUGUC | – | – | 72 | 70.1 |
| CUUACACAUGAGGAUCACCCAUGUGAGGAUAUGCGUACGUUGUCCGUAGGCGACGUGCGCAGAAGGCGCUUGGU | 61.6 | 62 | – | – |
| AGCUAGUACCGAGGAUAUACGUACAUGAGGAUCACCCAUGUAUACAUGAAUUAAUGAGACUACAUGUAGAAGGCGGUACUAGCA | – | – | 51.4 | 14.2 |
| UUAUUUAUACAAGGAUAUCUAUUGUUAAUUCGACUUACAUGAGGAUCACCCAUGUUUUUAUGUUUAGAGAAGGUGUAAUUUCUG | – | – | 25.8 | 26.4 |

| Sequence | apparent Kd [1] [nM] | apparent Kd [2] [nM] | apparent Kd [3] [nM] | apparent Kd [4] [nM] |
| --- | --- | --- | --- | --- |
| UGUUAAUUGUAGAAGGGUGACAUGAGGAUCACCCAUGUACUAAUGCGAUUUACGGCGCAUGUUCCACAGGAUAUACAGUUGAGU | – | – | 1270 | 274 |
| CAGUAGAUCCGAGGAUAUACAAUCCGGAAACGGUACAUGAGGAUCACCCAUGUAGAAGGCGGAUCUACAGGUACUAAAGUACCU | 5.56 | 8.31 | – | – |
| UGGUACAUGGGAGGAUAUGGGUUGAUAACAUGAGGAUCACCCAUGUUAAAUGCCGAAAGGCAAAACUAGAAGGCCCAUGUACCU | – | – | 257 | 24.5 |
| UUCGAGCCAAGGCUCGCGAGUACACAGGAUAUGGAAAGUCACAUGAGGAUCACCCAUGUCCAAAACCAGAAGGGUGAGACUAAG | – | – | – | 70.4 |
| UAUGGUUAAGUCAGGAUAUGCUCAUAGAGGUCUGUGCAGAAGGGACAUGAGGAUCACCCAUGUAUGGUAGUGUU | 194 | 240 | – | – |
| AACGUCCUAGGAUAUACGCUGGGACUCGCCAUGUGGGCCCUACAUGAGGAUCACCCAUGUAGAAGGAGGACAUG | 19.5 | 12.9 | – | – |
| GACGGUGAUGUAGGAUAUACGCUGGAAUACAGCGUAGAAGGACAUGAGGAUCACCCAUGUAAAGUGUCUCCGAAUAACACCGUC | 35.3 | 68.6 | – | – |
| GCGUUAUUGUAGAAGGUACAUGAAUAUAUUUAAUACCUCAAGUAACAUGAGGAUCACCCAUGUAGUAAGGAUAUACAUAUACGC | – | – | 69.4 | 52.4 |
| ACAUAGCGAGGAUAUACAUGAGGAUCACCCAUGUGGUGGCGGUUACGGUAGGACUAGUGUAGAAGGUGCCAUGG | 418 | 424 | – | – |
| ACAUGAGGAUCACCCAUGUUCGUCGCGUUGUGUCGCGAGUCUGAGGAUAUCGAGGUGGGUUUUGUUGAGAAGGCGGGCCCGUGU | – | – | 129 | 151 |
| UUAUGGAGGUAGGAUAUCAUGACGUCUUAGUUGUGAGAAGGGCUUACAUGAGGAUCACCCAUGUGGUGUUUUUG | 584 | 192 | – | – |
| UAAAAGCUAGGAUAUACAUGAGGAUCACCCAUGUACCGGCUUGGCCCUGGUCCUAAAUGUAGAAGGAGCACGCC | 15.2 | 23.9 | – | – |
| UUGAUUAUACAAGGAUAUCAAUUGUAUACAAGUCAUACAUGAGGAUCACCCAUGUUUUAUUUUUUUGAGAAGGUGUAUUGUCAG | – | – | 38.9 | 24 |
| UUAUACAUGAGGAUCUCCCAUGACAUGAGGAUCACCCAUGUGCAGGAUAUACGUGUUAUAAUAUAGUAGAAGGGCAGUCUAUGU | 27.2 | 66.5 | – | – |
| GCUCGAUGUGCUGAAAACAUGAGGAUCACCCAUGUAAAUGGUCAGGAUAUUUACGUGCUUUAUGUAGAGAAGGGACCAUCGAGC | – | – | 200 | 30.9 |
| UUUAAACAUGAGGAUCACCCAUGUUUUUUUAUGGGAGGAUAUCUAAGUUAAUUAUAUUAAGGAGAAGGCCUAUUUU | – | – | 146 | 26.7 |
| AAACAUGUCCGAGGAUAUCUGGAAACUUUUUCAAGAGAAGGCGGACAUGAGGAUCACCCAUGUCUCUCCUCAUCAAAUCCAAGU | 7.94 | 50.3 | – | – |
| ACUCGAUUUUUGGGUUUACUAUAUGAGGAUAUCAUACAUCUAUACAUGAGGAUCACCCAUGUUACUGAGAAGGCAUAUAUAAUA | – | – | 17.3 | 6.77 |
| AUCCGGCGUGUAGGAUAUGGAUCCGAUUAGGAUCCAGAAGGACAUGAGGAUCACCCAUGUACAUGUAAACAGUCAUCACCGGAC | 11.5 | 136 | – | – |
| GCCAUCGCAUGAGGAUAUGCUCGGGUUUCCCGAGCAGAAGGCAUGUAAUAAAACAUGAGGAUCACCCAUGUAGUUAAGAUGGCA | – | – | 8.29 | 5.36 |
| AGCACGGGAUUGGAGGAUAUGUUGUUUGCAACAUGAGGAUCACCCAUGUCUGAGGCUGAAAAGCAGCAGAAGGCCGAUACAACCA | – | – | 347 | 71.5 |
